Experiments:
V79 [1] = assay: Ratio of IC50 for Chinese hamster V79 cells to IC50 for Chinese hamster V79 cells transfected with Escherichia coli nitroreductase nfsB; set-up: species or system Cricetulus griseus
Summary of the method: (§1)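 V79 cells carrying vector only served as the control line. The NTR+ line carried a bicistronic construct encoding E. coli nfsB with a puromycin selection marker. Cells were exposed to drug for 72 h. […] The ratio is IC50 in NTR− cells divided by IC50 in NTR+ cells.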

V79 [2] = assay: Antiproliferative activity against Chinese hamster V79 cells transfected with Escherichia coli nitroreductase nfsB assessed as reduction in cell number after 72 hrs; type: functional, cell-based; conditions: Cricetulus griseus, V79, 72 h; summary of the method: as §1
SK-OV-3 [3] = assay: Antiproliferative activity against human SKOV3 cells after 18 hrs assessed as reduction in cell number; type: functional, cell-based; conditions: SK-OV-3, 18 h
Summary of the method: (§2)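 Untransfected parental SKOV3 cells were compared with SKOV3 cells expressing E. coli nfsB. Drug exposure lasted 18 h. […] The ratio is IC50 in NTR− cells divided by IC50 in NTR+ cells.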

V79 [4] = assay: Antiproliferative activity against Chinese hamster V79 cells assessed as reduction in cell number after 72 hrs; type: cell-based; conditions: Cricetulus griseus, V79, 72 h; summary of the method: as §1
SK-OV-3 [5] = assay: Antiproliferative activity against human SKOV3 cells transfected with Escherichia coli nitroreductase nfsB assessed as reduction in cell number after 18 hrs; type: functional, cell-based; conditions: SK-OV-3, 18 h; summary of the method: as §2
SK-OV-3 [6] = assay: Ratio of IC50 for human SKOV3 cells to IC50 for human SKOV3 cells transfected with Escherichia coli nitroreductase nfsB; type: functional; summary of the method: as §2
Trypanosoma brucei [7] = assay: Trypanocidal activity against of Trypanosoma brucei bloodstream trypomastigote forms assessed as inhibition of parasite growth; type: functional, organism-based
Leishmania major = assay: Trypanocidal activity against Leishmania major promastigote forms infected in sandfly gut assessed as inhibition of parasite growth; type: functional, organism-based
Escherichia coli = assay: Activity of Escherichia coli nitroreductase nfsB assessed as NADH oxidation per mg of protein
Summary of the method: (§3)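 Substrate activity reported as the initial velocity of NADH oxidation (nmol/min/mg) with either E. coli nfsB or T. brucei nitroreductase (TbNTR). The reaction was followed by the change in absorbance at 340 nm.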

Trypanosoma brucei [8] = assay: Activity of Trypanosoma brucei NTR assessed as NADH oxidation per mg of protein; summary of the method: as §3
SK-OV-3 [9] = assay: Antiproliferative activity against human SKOV3 cells with mixed population of 25% NTR(+) cells and 75% NTR(-) cells assessed as bystander effect by measuring mixed population of NTR(+) and NTR (-) cells to produce an IC50 midway on log scale between those in either NTR(+) or NTR(-) cells alone after 18 hrs; type: functional
Summary of the method: (§4)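 Drug exposure lasted 18 h. BE50 is the percentage of NTR+ cells in the mix needed to give an IC50 at the log-scale (geometric) midpoint between the IC50s of pure NTR+ and pure NTR− cultures.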

SK-OV-3 [10] = assay: Antiproliferative activity against human SKOV3 cells with mixed population of 25% NTR(+) cells and 75% NTR(-) cells assessed as reduction in cell number after 18 hrs; type: functional, cell-based; conditions: SK-OV-3, 18 h; summary of the method: as §4
Trypanosoma brucei [11] = assay: Ratio of 4-nitrobenzyl phosphoramide mustard IC50 to compound IC50 for Trypanosoma brucei bloodstream trypomastigote forms; type: functional

SMILES | Ratio IC50 (V79 [1]) | IC50 (V79 [2]) [µM] | IC50 (SK-OV-3 [3]) [µM] | IC50 (V79 [4]) [µM] | IC50 (SK-OV-3 [5]) [µM] | Ratio IC50 (SK-OV-3 [6]) | IC50 (Trypanosoma brucei [7]) [µM] | IC50 (Leishmania major) [µM] | Activity (Escherichia coli) [nmol/min] | Activity (Trypanosoma brucei [8]) [nmol/min] | Activity (SK-OV-3 [9]) [%] | IC50 (SK-OV-3 [10]) [µM] | Ratio IC50 (Trypanosoma brucei [11])
NC(=O)c1cc([N+](=O)[O-])ccc1COP(N)(=O)N(CCCl)CCCl (centres undefined) | >2500 | 0.04 | > 100 | > 100 | 0.8 | >125 |  |  |  |  |  |  | 
C[C@@H](OP(N)(=O)N(CCCl)CCCl)c1ccc([N+](=O)[O-])cc1 (some centres undefined) | 28500 | 0.002 | > 1000 | 57 | 0.28 | >3500 | > 10 | > 30 | 1400 | 34 |  |  | 
COc1cc([N+](=O)[O-])ccc1COP(N)(=O)N(CCCl)CCCl (centres undefined) | 82000 | 0.0005 |  | 41 |  |  | > 10 | 15.6 | 6980 | 239 |  |  | 
Cc1cc(COP(N)(=O)N(CCCl)CCCl)ccc1[N+](=O)[O-] (centres undefined) | 16000 | 0.003 | 477 | 48 | 0.45 | 1060 | > 10 | > 30 | 894 | 158 |  |  | 
NP(=O)(OCc1ccc([N+](=O)[O-])cn1)N(CCCl)CCCl (centres undefined) | 8333 | 0.009 |  | 75 |  |  |  | 8.3 |  |  |  |  | 
COc1cc(COP(N)(=O)N(CCCl)CCCl)ccc1[N+](=O)[O-] (centres undefined) | 16000 | 0.003 | 641 | 48 | 0.44 | 1460 | > 10 | > 30 | 2440 | 0 |  |  | 
C[C@H](OP(N)(=O)N(CCCl)CCCl)c1ccc([N+](=O)[O-])cc1 (some centres undefined) | 32500 | 0.002 | > 1000 | 65 | 0.49 | >2000 | > 10 | > 30 | 916 | 52 |  |  | 
COC(=O)c1cc(COP(N)(=O)N(CCCl)CCCl)ccc1[N+](=O)[O-] (centres undefined) | 690 | 0.1 | 435 | 69 | 0.43 | 1000 |  |  | 167 |  |  |  | 
NP(=O)(OCc1ccccc1[N+](=O)[O-])N(CCCl)CCCl (centres undefined) | >556 | 0.18 | > 1000 | > 100 | 5.23 | >190 | > 10 | > 30 | 256 | 19 |  |  | 
NP(=O)(OCc1ccc([N+](=O)[O-])c(F)c1)N(CCCl)CCCl (centres undefined) | 16000 | 0.003 | 246 | 48 | 0.21 | 1200 | > 10 | 9.05 |  | 1120 | 4.2 | 0.48 | 
NC(=O)Cc1cc([N+](=O)[O-])ccc1COP(N)(=O)N(CCCl)CCCl (centres undefined) | >2000 | 0.05 | > 100 | > 100 | 1.1 | >90 |  |  |  |  |  |  | 
NP(=O)(OCc1cccc([N+](=O)[O-])c1)N(CCCl)CCCl (centres undefined) | >385 | 0.26 | 947 | > 100 | 55 | 17 | > 10 | > 30 | 683 | 369 |  |  | 
NP(=O)(OCc1ccc([N+](=O)[O-])cc1F)N(CCCl)CCCl (centres undefined) | 122750 | 0.0004 | 266 | 49 | 0.08 | 3290 | 9.54 | 4.72 |  |  | 3.9 | 0.37 | 
NP(=O)(OCc1ccc([N+](=O)[O-])cc1)N(CCCl)CCCl (centres undefined) | 73750 | 0.0008 | 943 | 59 | 0.099 | 9520 | > 10 | > 30 | 1280 | 246 | 5.6 | 0.98 | 
NP(=O)(OCc1ccc([N+](=O)[O-])cc1)N(CCBr)CCBr (centres undefined) | 60000 | 0.0001 | 1100 | 6 | 0.09 | 12244 |  |  |  |  |  |  | 
NP(=O)(OCc1ccc([N+](=O)[O-])cc1Cl)N(CCCl)CCCl (centres undefined) | 13100 | 0.002 | 140 | 26 | 0.12 | 1120 | 9.14 | 3.1 |  |  | 3.2 | 0.54 | 425
NC(=O)c1cc(COP(N)(=O)N(CCCl)CCCl)ccc1[N+](=O)[O-] (centres undefined) | >3330 | 0.03 | > 1000 | > 100 | 6.75 | >150 |  |  | 211 |  |  |  | 
NP(=O)(OCc1c(F)cc([N+](=O)[O-])cc1F)N(CCCl)CCCl (centres undefined) | 20880 | 0.0008 | 257 | 17 | 0.17 | 1520 | 0.99 | 1.29 |  | 1450 | 9.2 | 1.37 | 485
NP(=O)(OCc1ccc([N+](=O)[O-])cc1C(F)(F)F)N(CCCl)CCCl (centres undefined) | 12500 | 0.004 | 172 | 50 | 0.31 | 570 | 7.97 | 5.88 |  |  | 2.8 | 1.01 | 
